Test results taken from ChEMBL document CHEMBL1139610, “Design, synthesis, and biological evaluation of novel 4-hydro-quinoline-3-carboxamide derivatives as an immunomodulator” (2005).

Experiments:
Type in all cases: functional
[1] = target: T1, Tumor necrosis factor (Mus musculus) (UniProt P06804); assay: In vitro percent inhibition of tumor necrosis factor, alpha secreted by macrophage at the dose 1 ug/mL
T1 sequence (whole entry): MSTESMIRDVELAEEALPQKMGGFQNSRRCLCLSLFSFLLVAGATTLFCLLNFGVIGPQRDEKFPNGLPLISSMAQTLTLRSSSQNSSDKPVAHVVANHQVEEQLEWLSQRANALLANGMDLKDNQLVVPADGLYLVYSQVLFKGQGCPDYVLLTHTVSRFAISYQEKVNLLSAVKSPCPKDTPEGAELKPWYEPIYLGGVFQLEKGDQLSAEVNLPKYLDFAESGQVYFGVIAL
Procedure, shortened: (§1)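 RAW264.7 macrophages in RPMI 1640 with 10% FCS, 2 mM glutamine, gentamycin; seeded 2×10^5/mL, grown ~3 days to confluence at 37 °C, 5% CO2; LPS 10 µg/mL plus drug at final 1, 10 or 100 µg/mL for 24 h; supernatant TNF-α by ELISA; %inhibition = (control mean − drug mean)/control mean.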

[2] = target: T1, Tumor necrosis factor (Mus musculus); assay: In vitro percent inhibition of tumor necrosis factor, alpha secreted by macrophage at the dose 10 ug/mL; procedure, shortened: as §1
[3] = target: T1, Tumor necrosis factor (Mus musculus); assay: In vitro percent inhibition of tumor necrosis factor, alpha secreted by macrophage at the dose 100 ug/mL; procedure, shortened: as §1
[4] = In vitro percent inhibition of LPS induced B-cell proliferation at the dose 1 ug/mL
Procedure, shortened: (§2)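 Splenocyte single-cell suspension (red cells lysed, 0.16 M NH4Cl-Tris), RPMI-1640 + 10% FBS, 2.5×10^6/mL; LPS 10 µg/mL stimulation with drug at final 1, 10 or 100 µg/mL, triplicate wells; cultured 72 h, 37 °C, [3H]thymidine pulse 0.5 µCi last 16 h, β-counting; %inhibition = (control mean − drug mean)/control mean.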

[5] = In vitro percent inhibition of ConA induced T-cell proliferation at the dose 1 ug/mL
Procedure, shortened: (§3)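 Spleen cells sieved to single-cell suspension, red cells lysed with 0.16 M NH4Cl-Tris, washed, in RPMI-1640 + 10% FBS; seeded at 2.5×10^6/mL, stimulated with ConA 0.5 µg/mL, drug final 1, 10 or 100 µg/mL, triplicates; 72 h at 37 °C, [3H]thymidine 0.5 µCi for final 16 h; cpm counted; %inhibition = (control − drug)/control.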

[6] = In vitro percent inhibition of LPS induced B-cell proliferation at the dose 10 ug/mL; procedure, shortened: as §2
[7] = In vitro percent inhibition of ConA induced T-cell proliferation at the dose 10 ug/mL; procedure, shortened: as §3
[8] = In vitro percent inhibition of LPS induced B-cell proliferation at the dose 100 ug/mL; procedure, shortened: as §2
[9] = In vitro percent inhibition of ConA induced T-cell proliferation at the dose 100 ug/mL; procedure, shortened: as §3

SMILES	inhibition [1] [%]	inhibition [2] [%]	inhibition [3] [%]	inhibition at 1 µg/mL [4] [%]	inhibition at 1 µg/mL [5] [%]	inhibition at 10 µg/mL [6] [%]	inhibition at 10 µg/mL [7] [%]	inhibition at 100 µg/mL [8] [%]	inhibition at 100 µg/mL [9] [%]
CN(C(=O)c1c(O)c2ccccc2n(C)c1=O)c1ccccc1 [ROQUINIMEX]	9.95	18.2	27.3	0	58.1	24.6	70.6	62.7	78.5
CSc1cccc2c(O)c(C(=O)N(C)c3ccccc3)cnc12	2.08	–	-9.52	-2.46	11.4	36.5	52.4	71.7	81.7
O=C(O)c1ccc2ncc(C(=O)Nc3ccccc3)c(O)c2c1	15.2	15.5	–	82.5	71.3	80.6	57.5	48.5	39.8
CCN(C(=O)c1cnc2c(C)cc(C)cc2c1O)c1ccccc1	46.3	29.7	47.6	4.49	31.9	36	35.5	87.5	64.2
CN(C(=O)c1cnc2ccccc2c1O)c1ccccc1	7.59	–	-1.33	17.7	-7.55	8.46	24.9	32.4	-9.33
CCCN(CCC)C(=O)c1cnc2cc(Cl)ccc2c1O	14.7	18.4	-4.03	-3.57	42.1	18.1	49.5	12.6	51.2
CN(C)CCNC(=O)c1cnc2cc(Cl)ccc2c1O	–	–	–	–	14	–	33.7	–	99.9
CN(C)CCNC(=O)c1cnc2ccc(Br)cc2c1O	–	–	–	–	-19.6	–	31.6	–	99.7
CSc1ccc2c(O)c(C(=O)NCCN(C)C)cnc2c1	–	–	–	–	30.3	–	38.5	–	100
Cc1cc(C)c2ncc(C(=O)NCCN(C)C)c(O)c2c1	–	–	–	–	0.95	–	38.5	–	99.6
CN(C(=O)c1cnc2cc(F)ccc2c1O)c1ccccc1	–	–	–	4	-46.8	12.5	-21.5	-127	17.1
CN(C)CCNC(=O)c1cnc2ccccc2c1O	–	–	–	–	-14.4	–	-6.94	–	73.6
O=C(O)c1ccc2ncc(C(=O)Nc3cccc(Cl)c3)c(O)c2c1	–	–	–	78.5	87.6	94.3	84.8	94.7	73.4
O=C(NCCO)c1cnc2cc(Cl)ccc2c1O	–	6.06	77.7	21.3	42.5	29.1	49.8	53.3	93.8
Cc1ccc2ncc(C(=O)NCCN(C)C)c(O)c2c1	–	–	–	–	-27.5	–	-11.2	–	94.9
COc1ccc2c(O)c(C(=O)NCCN(C)C)cnc2c1	–	–	–	–	-40.7	–	-15.3	–	92.8
CSc1ccc2ncc(C(=O)NCCN(C)C)c(O)c2c1	–	–	–	-4.33	-182	-9.69	-42.6	87.7	98.2
CN(C(=O)c1cnc2cc(Cl)ccc2c1O)c1ccccc1	18.6	5.61	25.6	-4.33	-24.7	-26.7	-27.6	14.1	41.2

SMILES	inhibition [1] [%]	inhibition [2] [%]	inhibition [3] [%]	inhibition at 1 µg/mL [4] [%]	inhibition at 1 µg/mL [5] [%]	inhibition at 10 µg/mL [6] [%]	inhibition at 10 µg/mL [7] [%]	inhibition at 100 µg/mL [8] [%]	inhibition at 100 µg/mL [9] [%]
CSc1ccc2c(O)c(C(=O)N(C)c3ccccc3)cnc2c1	14.6	22.2	52.7	31.1	26.2	17	11.8	83.5	76
CSc1ccc2ncc(C(=O)N(C)c3ccccc3)c(O)c2c1	–	–	–	-47	–	-144	-155	65.6	96.3
Cc1cc(C)c2ncc(C(=O)N(C)c3ccccc3)c(O)c2c1	–	–	–	–	1.84	–	12.9	–	47.1
Cc1ccc2ncc(C(=O)N(C)c3ccccc3)c(O)c2c1	–	–	–	–	-59.3	–	-20	–	-1.7
CN(C)CC(C)(C)CNC(=O)c1cnc2ccc(F)cc2c1O	–	–	–	21.3	-30.7	17.8	32.9	70.5	87.4
CN(C)CCNC(=O)c1cnc2cc(F)ccc2c1O	–	–	–	–	-24.6	–	-9	–	87.2
CN(C(=O)c1cnc2cc(C(F)(F)F)ccc2c1O)c1ccccc1	–	-5.45	-3.57	39.8	54.7	6.41	4.11	64.9	93.6
COc1ccc2c(O)c(C(=O)NCC(C)(C)CN(C)C)cnc2c1	–	–	–	48.8	32.6	72.3	29.4	91.6	98.5
COc1ccc2c(O)c(C(=O)N(C)c3ccccc3)cnc2c1	12.1	35.7	35.7	41.3	36.5	24.9	29.3	57.5	53.7
O=C(O)c1ccc(NC(=O)c2cnc3ccccc3c2O)cc1	31.2	5.61	27.5	-1.94	28.6	4.33	38.8	28	-20.9
CN(C)CC(C)(C)CNC(=O)c1cnc2cc(F)ccc2c1O	–	–	–	–	20.8	–	37.2	–	96.3
O=C(Nc1ccccc1)c1cnc2cc(Cl)ccc2c1O	10.5	10.4	23.1	-2.65	16.7	12.3	32.6	27.1	22.3
O=C(Nc1ccc(N(CCO)CCO)cc1)c1cnc2ccccc2c1O	1.82	12.1	30.4	38	45.8	75.8	61	88.5	99.1
O=C(O)c1ccc(NC(=O)c2cnc3ccc(Cl)cc3c2O)cc1	0.78	32.1	-5.35	17.8	12.7	52.9	61.5	87	98.9
CSc1ccc2c(c1)c(O)c(C(=O)N(C)c1ccccc1)c(=O)n2C	14.7	11.2	29.7	13.6	52	30.3	75.3	37.8	79.6
CSc1cccc2c(O)c(C(=O)NCCN(C)C)cnc12	–	–	–	–	32	–	69.1	–	99.9
CN(C)CCNC(=O)c1cnc2ccc([N+](=O)[O-])cc2c1O	–	–	–	–	41.5	–	53.2	–	99.9
